As a reminder, the inhibition is how much of the control response was suppressed. A lower inhibition goes with little suppression. The IC50 is the concentration that inhibits the measured activity by half. A low value points to greater potency.

Data set [1] addresses T1, Amine oxidase [flavin-containing] A (Rattus norvegicus, UniProt P21396).
T1 sequence (P21396 whole entry): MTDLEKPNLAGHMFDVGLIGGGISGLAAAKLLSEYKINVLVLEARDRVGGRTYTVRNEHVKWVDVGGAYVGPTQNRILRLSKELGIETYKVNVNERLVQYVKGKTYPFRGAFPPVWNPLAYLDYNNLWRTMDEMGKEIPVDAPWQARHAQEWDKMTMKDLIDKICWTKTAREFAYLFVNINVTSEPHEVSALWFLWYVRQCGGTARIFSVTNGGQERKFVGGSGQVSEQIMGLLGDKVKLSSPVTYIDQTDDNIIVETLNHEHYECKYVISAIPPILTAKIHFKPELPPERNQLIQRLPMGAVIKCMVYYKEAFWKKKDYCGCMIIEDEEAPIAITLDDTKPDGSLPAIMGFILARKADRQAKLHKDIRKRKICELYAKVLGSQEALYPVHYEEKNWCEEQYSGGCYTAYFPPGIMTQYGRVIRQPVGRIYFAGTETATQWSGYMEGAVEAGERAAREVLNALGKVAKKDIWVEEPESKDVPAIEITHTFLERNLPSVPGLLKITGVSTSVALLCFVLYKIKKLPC
The data set is described as follows: Inhibition of MAO-A in Sprague-Dawley rat brain mitochondrial suspension using kynuramine as substrate at 10 uM incubated for 5 mins prior to substrate addition measured for 5 mins by spectrophotometry. The method in brief: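 Male Sprague-Dawley rat brain (200–250 g) crude mitochondrial fraction, 1 mg/mL, stored at −40 °C in isotonic phosphate/KCl buffer pH 7.4. Selective irreversible inhibitors clorgyline and (−)-L-deprenyl (250 nM each) used to separate isoform activities. Test compound preincubated 5 min, final DMSO 5% (v/v). Kynuramine 90 μM (KM) added, 4-hydroxyquinoline formation read at 314 nm for 5 min. […] Mean of 2–3 independent experiments.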

Data set [2] deals with T2, Amine oxidase [flavin-containing] B (Rattus norvegicus, UniProt P19643).
T2 sequence (P19643 whole entry): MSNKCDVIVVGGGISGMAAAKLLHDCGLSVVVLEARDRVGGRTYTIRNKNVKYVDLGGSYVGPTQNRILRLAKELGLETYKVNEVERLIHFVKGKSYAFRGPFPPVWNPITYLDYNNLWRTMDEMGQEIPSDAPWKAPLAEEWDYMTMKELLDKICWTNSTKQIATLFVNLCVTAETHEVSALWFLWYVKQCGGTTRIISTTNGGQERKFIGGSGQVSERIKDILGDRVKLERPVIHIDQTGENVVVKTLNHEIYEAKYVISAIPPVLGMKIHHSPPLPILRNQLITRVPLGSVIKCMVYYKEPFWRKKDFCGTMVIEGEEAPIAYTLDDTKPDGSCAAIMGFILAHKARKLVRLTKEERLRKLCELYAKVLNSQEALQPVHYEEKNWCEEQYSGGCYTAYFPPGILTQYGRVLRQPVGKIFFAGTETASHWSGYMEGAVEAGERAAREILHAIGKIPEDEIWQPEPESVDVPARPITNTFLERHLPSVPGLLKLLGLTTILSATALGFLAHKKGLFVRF
The data set is described as follows: Inhibition of MAO-B in Sprague-Dawley rat brain mitochondrial suspension using kynuramine as substrate at 10 uM incubated for 5 mins prior to substrate addition measured for 5 mins by spectrophotometry. Put shortly:
(§1)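 Crude brain mitochondria from male Sprague-Dawley rats (200–250 g), used at 1 mg/mL. Isoforms separated with clorgyline or (−)-L-deprenyl, both irreversible at 250 nM. 5 min preincubation with compound, final DMSO 5% (v/v). Kynuramine then added at 60 μM (KM), and 4-hydroxyquinoline formation was followed at 314 nm for 5 min. IC50 by nonlinear regression of inhibition vs −log concentration, or % inhibition at 10 or 20 μM. Mean of 2–3 independent experiments.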

Data set [3] has as its target T1, Amine oxidase [flavin-containing] A. The data set is described as follows: Inhibition of MAO-A in Sprague-Dawley rat brain mitochondrial suspension using kynuramine as substrate incubated for 5 mins prior to substrate addition measured for 5 mins by spectrophotometry.
For data set [4] the target is unchanged. The data set is described as follows: Ratio of moclobemide IC50 to compound IC50 for Sprague-Dawley rat brain MAO-A.
For data set [5], the target named is T2, Amine oxidase [flavin-containing] B. The data set is described as follows: Inhibition of MAO-B in Sprague-Dawley rat brain mitochondrial suspension using kynuramine as substrate incubated for 5 mins prior to substrate addition measured for 5 mins by spectrophotometry. The method in brief: as §1
Data set [6] shares this target. The data set is described as follows: Inhibition of MAO-B in Sprague-Dawley rat brain mitochondrial suspension using kynuramine as substrate at 20 uM incubated for 5 mins prior to substrate addition measured for 5 mins by spectrophotometry. Put shortly:
as §1

`CCNC(=O)Cc1coc2cc(OS(=O)(=O)c3cccc(Cl)c3)ccc12`: the inhibition at 10 µM was determined as 31% in data set [1] and 0% in data set [2].
Take `CNC(=O)/C=C1/COc2c1ccc(OS(=O)(=O)c1ccc(OC)cc1)c2C`: in data set [2], the inhibition at 10 µM was determined as 0%. In data set [3], this molecule showed an IC50 of 7 nM. For the same molecule, in data set [4], the “Ratio IC50” value turned out to be 1000.
Consider `CNC(=O)/C=C1/COc2cc(OS(=O)(=O)c3cccc(Cl)c3)ccc21`, for which 10 µM produced 0% inhibition in data set [2]. The midpoint of inhibition in data set [3], the IC50, lay at 41 nM.
Turning to `CNC(=O)Cc1cc(=O)oc2cc(OS(=O)(=O)c3cccc(Cl)c3)ccc12`, the IC50 turned out to be 111 nM in data set [3] and 8300 nM in data set [5].
In data set [2], `CNC(=O)/C=C1/COc2c1ccc(OS(=O)(=O)c1ccc(C#N)cc1)c2C` had an inhibition at 10 µM of 6%. For the same molecule, the IC50 in data set [3] amounted to 15 nM.
`CCNC(=O)/C=C1/COc2cc(OS(=O)(=O)c3cccc(Cl)c3)ccc21` gave an inhibition at 10 µM in data set [2] of 0%. Besides, in data set [3], half-maximal inhibition (IC50) was put at 4200 nM.
In data set [2], `CNC(=O)/C=C1/COc2c1ccc(OS(=O)(=O)c1ccccc1)c2C` came in with an inhibition at 10 µM of 5%. In data set [3], this molecule registered a 50% inhibitory concentration (IC50) of 9.8 nM.
In turn, `CNC(=O)/C=C1/COc2cc(OS(=O)(=O)c3ccc(Cl)s3)ccc21` had an inhibition at 10 µM in data set [2] of 6%. In data set [3], this molecule came in with an IC50 of 16 nM.
As for `CNC(=O)/C=C1/COc2cc(OS(=O)(=O)c3ccc(C(C)=O)cc3)ccc21`, in data set [2], the inhibition at 10 µM was found to be 0%. The half-maximal inhibitory concentration (IC50) in data set [3] is 29 nM.
`CNC(=O)/C=C1/COc2cc(OS(=O)(=O)c3ccc(C#N)cc3)ccc21` gave a half-inhibitory concentration (IC50) in data set [3] of 45 nM. For the same molecule, the inhibition at 20 µM in data set [6] was found to be 10%.
Take `CNC(=O)/C=C1/COc2cc(OS(=O)(=O)CCC(F)(F)F)ccc21`: the inhibition at 10 µM in data set [2] was found to be 17%. In data set [3], this molecule returned an IC50 of 9.1 nM.
Molecule `CNC(=O)Cc1coc2cc(OS(=O)(=O)c3cccc(Cl)c3)ccc12` showed an inhibition at 10 µM in data set [2] of 4%. In data set [3], this molecule showed an IC50 of 409 nM.
As to `CNC(=O)/C=C1/COc2cc(OS(=O)(=O)c3cccc(F)c3)ccc21`, the half-maximal inhibitory concentration (IC50) in data set [3] turned out to be 41 nM. In data set [6], this molecule gave an inhibition at 20 µM of 6%.
Regarding `CC(C)NC(=O)/C=C1/COc2cc(OS(=O)(=O)c3cccc(Cl)c3)ccc21`, the inhibition at 10 µM in data set [1] was determined as 14%; in data set [2] it was 1%.
For `CNC(=O)c1cc(=O)oc2cc(OS(=O)(=O)c3cccc(Cl)c3)ccc12`, the inhibition at 10 µM in data set [1] was 8%; in data set [2], 9%.
`CNC(=O)/C=C1/COc2cc(OS(=O)(=O)c3ccc(Cl)cc3)ccc21` came in with an inhibition at 10 µM in data set [2] of 6%. Also, the half-inhibitory concentration (IC50) in data set [3] was 12 nM.
Take `O=C1COc2cc(OS(=O)(=O)c3cccc(Cl)c3)ccc21`: the inhibition at 10 µM in data set [1] came out at 17%; in data set [2], 0%.
In data set [2], `O=C(NCCN1CCOCC1)c1ccc(Cl)cc1` [MOCLOBEMIDE] yielded an inhibition at 10 µM of 0%.
In data set [2], `CNC(=O)/C=C1/COc2cc(OS(=O)(=O)c3ccc(S(C)(=O)=O)cc3)ccc21` yielded an inhibition at 10 µM of 0%. Further, the concentration for half-maximal inhibition (IC50) in data set [3] was found to be 19 nM.
Molecule `CNC(=O)/C=C1/COc2c1ccc(OS(=O)(=O)c1cccc(Cl)c1)c2C` had an inhibition at 10 µM in data set [2] of 2%. This molecule showed a half-maximal inhibitory concentration (IC50) in data set [3] of 24 nM.
`CNC(=O)/C=C1/COc2cc(OCc3cccc(Cl)c3)ccc21`: the IC50 stood at 427 nM in data set [3] and 36 nM in data set [5].
The corresponding values for `NCc1cc(=O)oc2cc(OS(=O)(=O)c3cccc(Cl)c3)ccc12` are 997 nM and 3300 nM.
`CNC(=O)/C=C1/COc2cc(OS(=O)(=O)c3cccc(C#N)c3)ccc21` showed an inhibition at 10 µM in data set [2] of 0%. The molecule also yielded an IC50 in data set [3] of 19 nM.
In data set [2], `CNC(=O)/C=C1/COc2cc(OS(=O)(=O)c3ccc(OC)cc3)ccc21` showed an inhibition at 10 µM of 0%. Moreover, the IC50 in data set [3] amounted to 11 nM.
On to `CNCc1cc(=O)oc2cc(OS(=O)(=O)c3cccc(Cl)c3)ccc12`, for which the IC50 in data set [3] worked out at 5300 nM; in data set [5], 1700 nM.
In the case of `CNC(=O)/C=C1/COc2cc(OS(=O)(=O)c3ccc([N+](=O)[O-])cc3)ccc21`, the inhibition at 10 µM in data set [2] came out at 13%. 37 nM corresponded to half-maximal inhibition in data set [3] (IC50).
On the same counts, the results for `CNC(=O)/C=C1/COc2c1ccc(OS(=O)(=O)CCC(F)(F)F)c2C` are 5% and 11 nM.
In data set [2], `CNC(=O)/C=C1/COc2cc(OS(=O)(=O)c3ccccc3)ccc21` displayed an inhibition at 10 µM of 0%. The molecule further registered a concentration for half-maximal inhibition (IC50) in data set [3] of 34 nM.
For the molecule `CNC(=O)Cc1coc2cc(OCc3cccc(Cl)c3)ccc12`, the IC50 in data set [3] was determined as 3100 nM; in data set [5] it was 284 nM.

The values are drawn from ChEMBL document CHEMBL2321669, “Discovery, biological evaluation, and structure-activity and -selectivity relationships of 6'-substituted (E)-2-(benzofuran-3(2H)-ylidene)-N-methylacetamides, a novel class of potent and selective monoamine oxidase inhibitors” (J Med Chem, 2013).
